Experimental findings from article PMC8717589 (ACS Omega, 2021) are described below.

Structures are written as SMILES. Read-outs that look alike come from different tables or passages of the source. Bounds are passed on as bounds.

In series [1] the test system is L. infantum MHOM/TN/80/IPT1 promastigotes. Nature of the series: L. infantum promastigotes viability assay. The series is classed as cell-based, Leishmania infantum. The following applies: 72 h; for inhibition at 20 µM: read-out: Percentage of inhibition at 20 μM, L. infantum MHOM/TN/80/IPT1. An outline of the steps:
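Late log/stationary promastigotes were seeded in RPMI-PY at 2.5 × 10^6/mL. They were treated 72 h at 26 °C with 1:2 or 2:3 dilutions from 20 to 0.31 μM, with DMSO vehicle control, in duplicate. MTS/PMS was added at 26 °C until formazan formed, then A492 was read. Growth inhibition is relative to DMSO. IC50 from a normalized-response nonlinear fit with unconstrained Hill slope. Mean and 95% CI, ≥3 independent experiments.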

The nature of series [2]: Cytotoxicity assay. The following applies: dog, DH82 cells. The class given is cell-based, canine. In outline:
(§1)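 THP-1 (RPMI-1640, 10% FBS; 5 × 10^6 cells/mL) were PMA-differentiated (20 ng/mL, 48 h). DH82 (EMEM, 15% FBS; 2 × 10^5/well) were attached overnight. Both were exposed 72 h at 37 °C to 2, 10, 20, 80 and 200 μM, with DMSO control, in duplicate. Read-out was MTS/PMS A492, with % inhibition at 200 μM.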

A further series deals with DH82 cells. The series can be described thus: Cytotoxicity assay. The class given is cell-based, canine. The following applies: IC50 on L. infantum MHOM/TN/80/IPT1; CC50 72 h. An outline of the steps: as §1
Series [3] can be described thus: Cytotoxicity assay. The series is classed as cell-based, human. The following applies: human, PMA-differentiated THP-1 cells (macrophage-like). An outline of the steps:
as §1

The test system of the next series is THP-1 cells. The series can be described thus: Cytotoxicity assay. The class given is cell-based, human. The following applies: for THP-1 selectivity index (CC50/IC50): IC50 on L. infantum MHOM/TN/80/IPT1, CC50 72 h. An outline of the steps: as §1
[4] abbreviates: Leishmania infantum, read-out: L. infantum MHOM/TN/80/IPT1 IC50 (95% CI), promastigotes, 72 h, MTS.

As for `CCOC(=O)c1cn(CC(c2cn(C)c3ccc(C)cc23)c2cn(C)c3ccc(C)cc23)c(C)c1C(=O)OC` [1c], the IC50 in series [1] (setting [4]) was above 20 µM. In series [1] (Leishmania infantum), the inhibition at 20 µM was 43%.
In the case of `CCOC(=O)c1c(C(=O)OC)cn(CC(c2cn(C)c3cc(Br)ccc23)c2cn(C)c3cc(Br)ccc23)c1C` [1d], the IC50 in series [1] (setting [4]) was above 20 µM. In series [1] (Leishmania infantum), the inhibition at 20 µM stood at 11%.
By CC50 is commonly meant the concentration at which the toxic effect on the cells reaches its halfway point. Take `COC(=O)c1c(C)ncn1CC(c1c[nH]c2ccccc12)c1c[nH]c2ccccc12` [2a]: the CC50 at 72 h in “Cytotoxicity assay [2]” is 35.3 µM; in the series “Cytotoxicity assay [3]” it was 37.9 µM. The “DH82 selectivity index (CC50/IC50)” value in the series with DH82 cells was determined as 3.5. In the series with THP-1 cells, the “THP-1 selectivity index (CC50/IC50)” value was 3.8. The IC50 in series [1] (setting [4]) came to 10 µM.
For the molecule `COC(=O)c1c(C)ncn1CC(c1c[nH]c2ccc(C)cc12)c1c[nH]c2ccc(C)cc12` [2b], the results for the CC50 at 72 h in “Cytotoxicity assay [2]” and in “Cytotoxicity assay [3]” were 24.8 µM and 26.9 µM, respectively. Moreover, the “DH82 selectivity index (CC50/IC50)” value with DH82 cells was 3.2. For the same molecule, the “THP-1 selectivity index (CC50/IC50)” value in the series with THP-1 cells amounted to 3.5. Moreover, the IC50 in series [1] (setting [4]) is 7.7 µM.
Consider `CCc1ncn(CC(c2c[nH]c3ccc(C)cc23)c2c[nH]c3ccc(C)cc23)c1C(=O)OC` [2c], for which the cytotoxic concentration (CC50) at 72 h in the series “Cytotoxicity assay [2]” worked out at 23.5 µM; in “Cytotoxicity assay [3]”, 38.6 µM. Further, the “DH82 selectivity index (CC50/IC50)” value in the series on DH82 cells is 2.3. Also, in the series on THP-1 cells, the “THP-1 selectivity index (CC50/IC50)” value came to 3.8. In series [1] (setting [4]), the IC50 was 10 µM.
Taken in the same sequence, the figures for `COC(=O)c1c(C)ncn1CC(c1c[nH]c2cc(Br)ccc12)c1c[nH]c2cc(Br)ccc12` [2d] were 18.9 µM, 15.4 µM, 2.2, 1.8 and 8.5 µM.
With `COC(=O)c1c(C)ncn1CC(c1cn(C)c2ccccc12)c1cn(C)c2ccccc12` [2e], the figures for the CC50 at 72 h in “Cytotoxicity assay [2]” and in “Cytotoxicity assay [3]” were 24.3 µM and 55.4 µM, respectively. In addition, the “DH82 selectivity index (CC50/IC50)” value in the series with DH82 cells worked out at 5.0. For the same molecule, the “THP-1 selectivity index (CC50/IC50)” value with THP-1 cells is listed as 11.3. Moreover, the IC50 in series [1] (setting [4]) came to 4.9 µM.
On to `CCOC(=O)c1c(C)ncn1CC(c1cn(C)c2ccc([N+](=O)[O-])cc12)c1cn(C)c2ccc([N+](=O)[O-])cc12` [2f], for which the CC50 at 72 h in the series “Cytotoxicity assay [2]” is above 200 µM; in “Cytotoxicity assay [3]” it was 35.1 µM. Moreover, the “DH82 selectivity index (CC50/IC50)” value in the series on DH82 cells is above 41. For the same molecule, the “THP-1 selectivity index (CC50/IC50)” value in the series with THP-1 cells was 7.2. Further, in series [1] (setting [4]), the IC50 turned out to be 4.9 µM.
In the case of `Cc1cn(CC(c2c[nH]c3ccccc23)c2c[nH]c3ccccc23)nn1` [3a], in series [1] (setting [4]), the IC50 was above 20 µM. The inhibition at 20 µM in series [1] (Leishmania infantum) amounted to 22%.
For the molecule `Cc1cn(CC(c2cn(C)c3ccccc23)c2cn(C)c3ccccc23)nn1` [3b], the CC50 at 72 h is 31.9 µM in the series “Cytotoxicity assay [2]” and above 200 µM in the series “Cytotoxicity assay [3]”. The “DH82 selectivity index (CC50/IC50)” value in the series on DH82 cells is 3.9. In addition, the inhibition at 200 µM in the series with THP-1 cells (Homo sapiens, THP-1, 72 h, read-out: Percentage of inhibition at 200 μM, THP-1) was found to be 33%. Also, in the series with THP-1 cells, the “THP-1 selectivity index (CC50/IC50)” value is given as above 25. The IC50 was below 8 µM in series [1] (setting [4]) and 8.1 µM in series [1] (read-out: L. infantum MHOM/TN/80/IPT1 IC50 (95% CI), promastigotes, MTS).
Take `C[C@@H]1[C@H](O)[C@@H](C)/C=C/C=C/C=C/C=C/C=C/C=C/C=C/[C@H](O[C@@H]2O[C@H](C)[C@@H](O)[C@H](N)[C@@H]2O)C[C@@H]2O[C@](O)(C[C@@H](O)C[C@@H](O)[C@H](O)CC[C@@H](O)C[C@@H](O)CC(=O)O[C@H]1C)C[C@H](O)[C@H]2C(=O)O` [Amph B, amphotericin B, reference compound]: the values for the CC50 at 72 h in “Cytotoxicity assay [2]” and in the series “Cytotoxicity assay [3]” were above 200 µM and 2.8 µM, respectively. Further, in the series with DH82 cells, the “DH82 selectivity index (CC50/IC50)” value is above 3333. Moreover, the “THP-1 selectivity index (CC50/IC50)” value in the series on THP-1 cells was determined as 45.8. Moreover, in series [1] (setting [4]), the IC50 turned out to be 0.064 µM.
For `c1ccc2c(Cc3c[nH]c4ccccc34)c[nH]c2c1` [DIM, 3,3′-diindolylmethane, reference compound], the IC50 in series [1] (setting [4]) is above 20 µM. Further, the inhibition at 20 µM in series [1] (Leishmania infantum) amounted to 10%.
On to `CCCCCCCCCCCCCCCCOP(=O)([O-])OCC[N+](C)(C)C` [Milt, miltefosine, reference compound], for which the CC50 at 72 h in “Cytotoxicity assay [2]” came to 95.9 µM; in “Cytotoxicity assay [3]” it was 27.8 µM. Further, the “DH82 selectivity index (CC50/IC50)” value in the series with DH82 cells came to 33.6. Moreover, in the series with THP-1 cells, the “THP-1 selectivity index (CC50/IC50)” value was found to be 9.8. Besides, the IC50 in series [1] (setting [4]) stood at 2.9 µM.
As to `N=C(N)c1ccc(OCCCCCOc2ccc(C(=N)N)cc2)cc1` [Pent, pentamidine, reference compound], the results for the CC50 at 72 h in the series “Cytotoxicity assay [2]” and in the series “Cytotoxicity assay [3]” were 10.6 µM and 103 µM, respectively. The IC50 in series [1] (setting [4]) worked out at 2.6 µM.
